Each structure is given as a SMILES string.

Data set [1] addresses T1, Hepatocyte growth factor receptor (Homo sapiens, UniProt P08581). The experiment in a line: Inhibition of HGF-stimulated c-Met autophosphorylation in serum starved human PC3 cells pre-incubated for 1 hr followed by human recombinant HGF stimulation for 10 mins by quantitative electrochemiluminescence immunoassay. Format: cell-based, PC-3. In outline:
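Serum-starved PC-3 cells (plated in high-glucose DMEM/10% FBS, then 16 h in low-glucose DMEM with 0.1% BSA) were treated with a 10-point inhibitor dilution for 1 h at 37 °C. Cells were then stimulated with 200 ng/mL recombinant human HGF for 10 min and lysed. Phospho-c-Met was captured with biotinylated anti-c-Met and 4G10 by electrochemiluminescence. IC50, n ≥ 2.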

The nature of data set [2]: AUC (0 to infinity) in Sprague-Dawley rat at 2 mg/kg, po. In kind it is ADME, organism-based. Set-up: time infinity, dose 2 mg/kg, route oral. The note with it: plasma. In outline: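 Male Sprague-Dawley rats given 2.0 mg/kg orally in 2% (w/v) hydroxypropylmethylcellulose, 1% (w/v) Tween 80 in water, pH 2.2 (adjusted with HCl or MSA). Some inhibitors instead used 10% (v/v) dimethylacetamide in the same vehicle.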

For data set [3], the system named is Liver microsome. The experiment in a line: Stability in human liver microsomes assessed as compound turnover rate. Format: ADME.
Data set [4] deals with Cytochrome P450 3A4 (Homo sapiens, UniProt P08684). The data set can be described thus: Inhibition of CYP3A4 (unknown origin). In kind it is ADME.
The target in data set [5] is T1, Hepatocyte growth factor receptor. The data set can be described thus: Inhibition of recombinant c-Met kinase domain (unknown origin) incubated for 30 mins using gastrin peptide substrate by HTRF assay. (In general: In TR-FRET formats the signal depends on donor and acceptor labels being close together.)
The target in data set [6] is Cytochrome P450 2D6 (Homo sapiens, UniProt P10635). The data set can be described thus: Inhibition of CYP2D6 (unknown origin). In kind it is ADME.
Data set [7] deals with Liver microsome. The experiment in a line: Stability in rat liver microsomes assessed as compound turnover rate. In kind it is ADME. For orientation: Microsomes from liver hold many membrane-bound enzymes, among them those of drug oxidation.

T1 sequence (P08581 whole entry): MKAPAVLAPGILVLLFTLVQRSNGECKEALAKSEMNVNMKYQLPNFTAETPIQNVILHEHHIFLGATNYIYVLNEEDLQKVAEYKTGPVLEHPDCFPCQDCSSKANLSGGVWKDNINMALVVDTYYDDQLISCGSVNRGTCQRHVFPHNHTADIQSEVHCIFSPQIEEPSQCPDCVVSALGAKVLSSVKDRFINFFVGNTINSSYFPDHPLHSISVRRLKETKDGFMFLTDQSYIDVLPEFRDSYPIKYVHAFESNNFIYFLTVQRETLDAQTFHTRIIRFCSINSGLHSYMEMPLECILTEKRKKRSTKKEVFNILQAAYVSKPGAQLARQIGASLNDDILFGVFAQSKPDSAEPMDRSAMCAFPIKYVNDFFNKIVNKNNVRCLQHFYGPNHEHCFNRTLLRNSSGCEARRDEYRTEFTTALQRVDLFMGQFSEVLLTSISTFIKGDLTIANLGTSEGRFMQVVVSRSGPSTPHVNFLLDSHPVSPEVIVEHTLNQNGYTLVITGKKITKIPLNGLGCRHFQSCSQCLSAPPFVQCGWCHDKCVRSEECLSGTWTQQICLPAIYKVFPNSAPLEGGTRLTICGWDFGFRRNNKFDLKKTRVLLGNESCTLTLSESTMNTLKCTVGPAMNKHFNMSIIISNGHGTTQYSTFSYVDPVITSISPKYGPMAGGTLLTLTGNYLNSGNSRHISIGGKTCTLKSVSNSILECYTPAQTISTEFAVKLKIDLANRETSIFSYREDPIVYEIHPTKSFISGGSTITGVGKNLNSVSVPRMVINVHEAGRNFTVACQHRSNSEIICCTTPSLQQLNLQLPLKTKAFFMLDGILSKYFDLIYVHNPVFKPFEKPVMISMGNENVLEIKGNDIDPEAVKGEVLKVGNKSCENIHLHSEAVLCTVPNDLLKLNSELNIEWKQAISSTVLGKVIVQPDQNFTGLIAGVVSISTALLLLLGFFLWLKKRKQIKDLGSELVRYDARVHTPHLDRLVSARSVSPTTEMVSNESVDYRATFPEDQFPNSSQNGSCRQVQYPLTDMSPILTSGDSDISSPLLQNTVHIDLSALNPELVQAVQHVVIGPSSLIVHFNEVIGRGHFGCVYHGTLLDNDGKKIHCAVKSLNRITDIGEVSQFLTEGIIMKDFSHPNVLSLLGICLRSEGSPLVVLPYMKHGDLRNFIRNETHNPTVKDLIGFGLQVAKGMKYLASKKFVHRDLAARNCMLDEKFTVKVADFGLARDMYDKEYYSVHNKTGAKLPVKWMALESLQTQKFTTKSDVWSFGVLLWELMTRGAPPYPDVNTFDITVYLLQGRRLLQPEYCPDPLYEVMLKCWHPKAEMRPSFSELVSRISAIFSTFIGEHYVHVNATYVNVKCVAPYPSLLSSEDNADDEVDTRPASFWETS
Cytochrome P450 2D6, sequence (P10635 whole entry): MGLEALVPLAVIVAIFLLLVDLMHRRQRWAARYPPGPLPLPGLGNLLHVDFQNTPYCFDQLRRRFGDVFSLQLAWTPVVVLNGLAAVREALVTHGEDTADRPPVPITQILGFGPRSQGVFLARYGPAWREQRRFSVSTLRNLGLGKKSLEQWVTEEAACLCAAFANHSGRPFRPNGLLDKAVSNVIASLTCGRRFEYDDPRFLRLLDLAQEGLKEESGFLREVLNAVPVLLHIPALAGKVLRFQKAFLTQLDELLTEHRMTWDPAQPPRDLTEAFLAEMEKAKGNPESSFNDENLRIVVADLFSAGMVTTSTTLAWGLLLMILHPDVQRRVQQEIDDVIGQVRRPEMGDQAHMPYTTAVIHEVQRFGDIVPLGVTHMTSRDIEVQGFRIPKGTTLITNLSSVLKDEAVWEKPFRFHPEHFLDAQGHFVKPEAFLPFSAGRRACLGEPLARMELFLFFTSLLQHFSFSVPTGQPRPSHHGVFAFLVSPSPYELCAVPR
Cytochrome P450 3A4, sequence (P08684 whole entry, the tested form may be a part): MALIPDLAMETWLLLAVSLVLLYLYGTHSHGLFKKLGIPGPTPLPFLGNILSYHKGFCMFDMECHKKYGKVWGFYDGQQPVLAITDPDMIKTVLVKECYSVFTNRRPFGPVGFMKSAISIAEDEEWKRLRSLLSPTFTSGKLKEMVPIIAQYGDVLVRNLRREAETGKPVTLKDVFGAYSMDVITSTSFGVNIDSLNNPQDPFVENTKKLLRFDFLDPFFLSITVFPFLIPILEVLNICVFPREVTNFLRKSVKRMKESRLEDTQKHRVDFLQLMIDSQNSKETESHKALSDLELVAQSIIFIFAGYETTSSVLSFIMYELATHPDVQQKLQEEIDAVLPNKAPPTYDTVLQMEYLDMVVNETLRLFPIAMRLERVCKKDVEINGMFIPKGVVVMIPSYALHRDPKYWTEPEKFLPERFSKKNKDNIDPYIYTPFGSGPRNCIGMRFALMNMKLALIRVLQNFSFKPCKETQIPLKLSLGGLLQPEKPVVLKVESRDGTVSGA

On to `COc1cnc2ccc(C(F)(F)c3nnc4c(F)cc(-c5cnn(C)c5)cn34)cc2c1`, for which the half-maximal inhibitory concentration (IC50) – broadly, the concentration at which inhibition is half-maximal – worked out at 13 nM in data set [1] and 12 nM in data set [5]. In addition, the AUC(0-inf) (as a rule, the area under the concentration-time curve extrapolated to infinity) in data set [2] is more than 386 µM·h. Further, the Stability entry in data set [3] and in data set [7] was “Stable” in each case. Also, the “inhibition (INH)” value in data set [4] and in data set [6] was “Not Active” each time.

Source of the values: ChEMBL document CHEMBL3414463, “Discovery of potent and selective 8-fluorotriazolopyridine c-Met inhibitors” (J Med Chem, 2015).
